ChEMBL document CHEMBL1158126, “Sodwanone and yardenone triterpenes from a South African species of the marine sponge Axinella inhibit hypoxia-inducible factor-1 (HIF-1) activation in both breast and prostate tumor cells” (J Nat Prod, 2006)

What was measured:
[1] = target: T1, Hypoxia inducible factors; HIF-1-alpha, HIF-2-alpha (Homo sapiens, UniProt Q16665+Q99814); experiment: Inhibition of hypoxia-induced HIF1 activation in human T47D cells by reporter gene assay; type: cell-based
In short: (§1)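 Luciferase reporter cells (T47D or PC-3) transfected, treated with compound and exposed to hypoxia (1% O2:5% CO2:94% N2). Normoxic comparison at 5% CO2:95% air. Compounds from 10 mM isopropanol stocks, tested up to 30 μM. Luciferase activity measured.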

[2] = target: T1, Hypoxia inducible factors; HIF-1-alpha, HIF-2-alpha; experiment: Inhibition of 1,10 phenanthroline-induced HIF1 activation in human T47D cells by reporter gene assay; type: cell-based
In short: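 Transfected T47D luciferase reporter cells. HIF-1 induced with the hypoxia mimetic 1,10-phenanthroline at 10 μM. Compounds from 10 mM isopropanol stocks, tested up to 30 μM. HIF-1 activity read as luciferase activity.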

[3] = target: T1, Hypoxia inducible factors; HIF-1-alpha, HIF-2-alpha; experiment: Inhibition of hypoxia-induced HIF1 activation in human PC3 cells by reporter gene assay; type: cell-based; conditions: pc-3; in short: as §1
T47D = experiment: Cytotoxicity against human T47D cells after 48 hrs by neutral red assay; type: functional, cell-based
In short: (§2)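 Cells kept in DMEM/F12 with 10% FBS and antibiotics at 37° C, 5% CO2:95% air. Plated at 30,000 cells/well and grown 24 h. Compounds diluted in serum-free DMEM/F12 and added (n = 3). Incubated 48 h at 37° C under normoxia. Viability read by neutral red at OD540. % inhibition = 1 - OD540(treated)/OD540(control). Highest concentration tested 30 μM.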

MDA-MB-231 = experiment: Cytotoxicity against human MDA-MB-231 cells after 48 hrs by neutral red assay; type: functional, cell-based; conditions: MDA-MB-231, 48 h; in short: as §2
PC-3 = experiment: Cytotoxicity against human PC-3 cells after 48 hrs by neutral red assay; type: functional, cell-based; conditions: PC-3, 48 h; in short: as §2
DU-145 = experiment: Cytotoxicity against human DU145 cells after 48 hrs by neutral red assay; type: functional, cell-based; conditions: DU-145, 48 h; in short: as §2

Structure (SMILES)	IC50 [1]	IC50 [2]	IC50 [3]	IC50 (T47D)	IC50 (MDA-MB-231)	IC50 (PC-3)	IC50 (DU-145)
C[C@H]1CC[C@@H]2OC(C)(C)[C@@H](O)CC=C2[C@@]1(C)CC[C@]1(C)[C@@H](C)CC[C@@H]2OC(C)(C)[C@@]3(O)CC[C@]21O3 [SODWANONE V]	15 µM	15 µM	15 µM	> 30 µM	23 µM	> 30 µM	> 30 µM
CC1=C(CCC23CCC(=O)C(C)(C)C2=C(O)C(=O)C(C)=C3C)[C@]2(C)CCC(=O)C(C)(C)O[C@H]2CC1 (stereo partly drawn) [SODWANONE U]	> 30 µM	> 30 µM	> 30 µM	> 30 µM	> 30 µM	> 30 µM	> 30 µM
CC1=C(CCC2=C(C)C(=O)C(O)=C3C(C)(C)C(=O)CC[C@]23C)[C@]2(C)CCC(=O)C(C)(C)O[C@H]2CC1 [10,11-DIHYDROSODWANONE B]	20 µM	30 µM	> 30 µM	> 30 µM	> 30 µM	> 30 µM	> 30 µM
CC1=C(CC[C@H]2[C@]3(C)CCC(=O)C(C)(C)O[C@H]3CC[C@]2(C)O)[C@@]2(C)CCC(=O)C(C)(C)C2=C(O)C1=O [SODWANONE A]	20 µM	> 30 µM	> 30 µM	> 30 µM	> 30 µM	> 30 µM	> 30 µM
CC1=C(CC[C@@H]2[C@H](C)CC[C@@H]3OC(C)(C)C(=O)CC[C@]32C)[C@@]2(C)CCC(=O)C(C)(C)C2=C(O)C1=O [SODWANONE B]	> 30 µM	> 30 µM	> 30 µM	> 30 µM	> 30 µM	> 30 µM	> 30 µM
CC1=C(CCC2=C(C)CC[C@@H]3OC(C)(C)[C@H](O)CC[C@@]23C)[C@]2(C)CCC(=O)C(C)(C)O[C@H]2CC1 [SODWANONE T]	20 µM	20 µM	> 30 µM	> 30 µM	> 30 µM	> 30 µM	> 30 µM
CC(C)C(=O)CC[C@@]1(C)[C@@H]2CC[C@H](C)[C@@]1(CC[C@@]1(C)C3=CC[C@@H](O)C(C)(C)O[C@@H]3CC[C@H]1C)O2 [SODWANONE W]	> 30 µM			> 30 µM	> 30 µM	> 30 µM	> 30 µM

Further lines, with some results ahead:

IC50 [1]	IC50 [2]	IC50 [3]	Structure (SMILES)	IC50 (T47D)	IC50 (MDA-MB-231)	IC50 (PC-3)	IC50 (DU-145)
> 30 µM	> 30 µM	> 30 µM	C[C@H]1CC[C@@H]2OC(C)(C)C(=O)CC[C@@]2(C)[C@@]12O[C@H]([C@@]1(C)CC[C@@H]3OC(C)(C)C(=O)CC[C@]31C)C[C@H]2O	> 30 µM	> 30 µM	> 30 µM	> 30 µM
25 µM	> 30 µM	> 30 µM	C=C1CC[C@@H]2OC(C)(C)[C@H](O)CC[C@@]2(C)[C@@H]1CC[C@]1(O)[C@@H](C)CC[C@@H]2OC(C)(C)C(=O)CC[C@]21C	> 30 µM	> 30 µM	> 30 µM	> 30 µM
> 30 µM			C[C@H]1CC[C@@H]2OC(C)(C)C(=O)CC[C@@]2(C)[C@]12CC[C@@H]([C@@]1(C)CC[C@@H]3OC(C)(C)C(=O)CC[C@]31C)O2 [YARDENONE]	> 30 µM	> 30 µM	> 30 µM	> 30 µM
20 µM	> 30 µM	> 30 µM	C=C1CC[C@@H]2OC(C)(C)[C@H](OC(C)=O)CC[C@@]2(C)[C@@H]1CC[C@]1(O)[C@@H](C)CC[C@@H]2OC(C)(C)C(=O)CC[C@]21C	22 µM	> 30 µM	> 30 µM	> 30 µM
